Data from ChEMBL document CHEMBL1126297, “Synthesis and evaluation of analogues of (Z)-1-(4-methoxyphenyl)-2-(3,4,5-trimethoxyphenyl)ethene as potential cytotoxic and antimitotic agents” (J Med Chem, 1992).
pEC50, pIC50: −log10 of the molar value.

Legend:
Format in all cases: functional
MLM [1] = assay: Cytotoxicity against human MLM melanoma cell line.; conditions: read-out: ED50 (the source's name)
How it was run: (§1)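 MTT colorimetric assay run in the Purdue Cell Culture Laboratory. Poorly water-soluble compounds were serially diluted in DMSO and added as 0.5 μL aliquots per well. Cells were incubated with compound for 6 days before MTT was added. […] The reported ED50 is the mean of two determinations.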

Bos taurus = species: Bos taurus; assay: Inhibition of tubulin polymerization
How it was run: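 Bovine brain tubulin, purified to electrophoretic homogeneity, was preincubated at 37 °C with a range of compound concentrations and then chilled on ice. GTP was added and polymerization followed at 37 °C by turbidity at 350 nm. Extent was read at 20 min against two controls per experiment, and IC50 was determined graphically. Actives were run in ≥3 independent assays, inactives (IC50 > 40 μM) in ≥2.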

A549 = assay: Compound was evaluated for cytotoxicity against human A-549 non-small cell lung cancer cell line.; conditions: read-out: ED50 (the source's name); how it was run: as §1
HT-29 = assay: Cytotoxicity against human HT-29 colon cell line.; conditions: read-out: ED50 (the source's name); how it was run: as §1
SK-MEL-5 = assay: Compound was evaluated for cytotoxicity against human SKMEL-5 melanoma cell line.; conditions: read-out: ED50 (the source's name); how it was run: as §1
MCF7 = assay: Cytotoxicity against human MCF-7 breast cancer cell line.; conditions: read-out: ED50 (the source's name); how it was run: as §1
MLM [2] = assay: Compound was evaluated for cytotoxicity against human MLM melanoma cell line.; conditions: read-out: ED50; how it was run: as §1

SMILES	pEC50 (MLM [1])	pIC50 (Bos taurus)	pEC50 (A549)	pEC50 (HT-29)	pEC50 (SK-MEL-5)	pEC50 (MCF7)	pEC50 (MLM [2])
COc1ccc(Cc2c3cc(OC)c(OC)c(OC)c3cc[n+]2C)cc1	< 4.60	< 4.40	4.71	4.69	5.68	< 4.60	
CCCOc1ccc(/C=C/c2cc(OC)c(OC)c(OC)c2)cc1	< 4.60	< 4.40	5.04	< 4.60	< 4.60	4.90	
COc1ccc(CC2NCCc3c2cc(OC)c(OC)c3OC)cc1 (stereo not drawn)	< 4.60	< 4.40	4.71	4.69	< 4.60	< 4.60	
COc1ccc(C2Cc3cc(OC)c(OC)c(OC)c3C2=O)cc1 (stereo not drawn)	< 4.60	< 4.40	< 4.60	< 4.60	< 4.60	< 4.60	
CCc1ccc(/C=C/c2cc(OC)c(OC)c(OC)c2)cc1	6.66	< 4.40	6.89	6.96	6.77	5.92	
COc1ccc(/C=C\c2ccc(OC)c(OC)c2)cc1 [7Z-3,4,4'-TRIMETHOXYSTILBENE]	< 4.60	4.74	< 4.60	< 4.60	< 4.60	< 4.60	
COc1ccc(/C=C\c2cc(OC)cc(OC)c2)cc1 [8Z-3,4',5-TRIMETHOXYSTILBENE]	7.01	5.42	6.89	6.47	6.38	6.80	
COc1cccc2c1C(=O)c1c(O)c3c(c(O)c1C2=O)C[C@@](O)(C(=O)CO)C[C@@H]3O[C@H]1C[C@H](N)[C@H](O)[C@H](C)O1 [DOXORUBICIN]			7.54	7.26	7.49	7.51	6.89
COc1ccc(/C=C/c2cc(OC)cc(OC)c2)cc1 [TRISMETHOXYRESVERATROL]	< 4.60	< 4.40	5.12	5.16	6.06	5.01	
